MC4R antag cAMP: blocks human MC4R cAMP signaling. P32245. MC4R-expressing cells, MTII-stimulated cAMP, LANCE TR-FRET. inhibition, % at 6.5 µM. 0.48% of 360,000 active. AID 540295;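 active = inhibition above its plate's cutoff, the mean of tested wells on that plate plus 3 SD, cut at about 29% in these data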;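 also: 0% = Melanotan II alone and 100% = Melanotan II plus saturating MCL0020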
Target sequence (P32245 whole entry, looked up): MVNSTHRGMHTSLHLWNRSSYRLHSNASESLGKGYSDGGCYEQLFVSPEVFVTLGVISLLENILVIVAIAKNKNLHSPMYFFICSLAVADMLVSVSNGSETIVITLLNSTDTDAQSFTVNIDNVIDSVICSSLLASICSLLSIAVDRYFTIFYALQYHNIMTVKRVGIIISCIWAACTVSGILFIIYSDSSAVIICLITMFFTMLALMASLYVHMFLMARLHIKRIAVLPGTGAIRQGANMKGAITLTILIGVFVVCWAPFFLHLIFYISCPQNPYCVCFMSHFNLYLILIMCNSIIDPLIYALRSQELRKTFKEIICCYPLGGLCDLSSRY
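System – human MC4R-expressing U2OS cells · Also added – Melanotan II · Dosing – one concentration, 6.5 µM nominal · Timing – 30-min compound, 1-h challenge, 1-h detection, room temperature · Measured by – Eu-cAMP/anti-cAMP TR-FRET, emission 671 nm · Replicates – singlicate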
MC4R ag barr: activates human MC4R beta-arrestin recruitment. U2OS MC4R beta-arrestin complementation, luminescence; percent of melanotan II response, DMSO zero. activation, % at 8.9 µM. 0.98% of 360,000 active. AID 540308;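 active = activation above a per-plate cutoff, the mean activation of sample wells on that plate plus 3 SD, cut at about 8% in these data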
F508del corr: correctors of CFTR F508del function in bronchial epithelial cells. CFBE cells, YFP halide quenching; stimulated with forskolin plus potentiator P3; % fluorescence drop versus neutral controls. activity (quench increase), % at 7.58 µM. 0.36% of 350,000 active. AID 720511;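 active = mean added fluorescence quench of at least 8% versus neutral control, with both replicates also reaching 8%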;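 also: cells transiently co-express mutant CFTR-F508del with the halide-sensitive YFP; corrector assay measuring rescue of mutant channel to the surface after 24 h compound exposure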
SMARCA2 act: SMARCA2 function activation, primary screen; 1% of 370,000 active; MG213 cells, MMTV-luciferase reporter, dexamethasone, overnight; activation, % at 9.1 µM; in the data active = activation above about 7.8%;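 also: 0% = vehicle wells and 100% = reference activator wells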
SMARCA2 act conf: SMARCA2 activation, confirmation screen. shares compounds with SMARCA2 act. MG213 cells, MMTV-luciferase with dexamethasone, luminescence, overnight; MG213 cells expressing E1A, Rb sequestered; DMSO wells 0%, reference activator 100%. activation, % at 9.1 µM. 30% of 3,500 active. AID 652260;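 active = activation above its plate's cutoff, the mean activation of tested wells plus 3 SD, cut at about 7.9% in these data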
GAL4-VP16 Luc: GAL4-VP16 reporter activation counter-screen. shares compounds with SMARCA2 act. HEK293 GAL4-VP16 pG5luc reporter, luciferase luminescence; scaled: DMSO wells 0%, SAHA wells 100%. activation, % at 9.1 µM. 41% of 3,500 active. AID 686939;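 active = activation above the solvent-only control well mean plus 3 SD, averaged across control plates, cut at about 5.2% in these data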
Starred values were filed as active, the others as inactive; . = no result given. Shown are actives, neighbours in structure and some others; about 2.1% of the full set was active somewhere.

SMILES	MC4R antag cAMP	MC4R ag barr	F508del corr	SMARCA2 act	SMARCA2 act conf	GAL4-VP16 Luc
N#C[C@@H]1[C@@H](c2ccccc2)[C@H](CO)N1C(=O)C1CCCC1	.	.	-2	.	.	.
Nc1nc(Sc2ccc([N+](=O)[O-])c3nonc23)c2[nH]cnc2n1	-16	-2	-7	26*	-15	1
C[C@H]1CN([C@@H](C)CO)C(=O)c2cccc(NC(=O)Nc3ccccc3)c2O[C@H]1CN(C)Cc1ccc(Cl)c(Cl)c1	.	.	0	.	.	.
COCC#Cc1cnc2c(c1)C(=O)N([C@@H](C)CO)C[C@H](C)[C@@H](CN(C)C(=O)C1CC1)O2	.	.	0	.	.	.
COc1ccc(S(=O)(=O)N(C)C[C@H]2OCCCC[C@H](C)Oc3ccc(NC(=O)c4ccncc4)cc3C(=O)N([C@H](C)CO)C[C@H]2C)cc1	.	.	0	.	.	.
C[C@H](CO)N1C[C@H](C)[C@H](CN(C)S(=O)(=O)c2ccc(C#N)cc2)Oc2ncc(-c3ccc(F)cc3)cc2C1=O	.	.	-1	.	.	.
COc1ccc(OCC(=O)OC(C)CN2CCOCC2)cc1 (configuration not stated)	8	-2	.	8.8*	0	0
C[C@@H]1CN([C@@H](C)CO)C(=O)c2cc(NC(=O)Nc3ccc(C(F)(F)F)cc3)ccc2O[C@@H](C)CCCCO[C@H]1CN(C)Cc1ccc(Cl)c(Cl)c1	.	.	0	.	.	.
CC(C)NC(=O)N(C)C[C@H]1OCCCC[C@H](C)Oc2ccc(NS(=O)(=O)c3ccccc3)cc2C(=O)N([C@@H](C)CO)C[C@@H]1C	.	.	-2	.	.	.
CN(C)CCNC(=S)Nc1ccc(-c2nc3ccccc3[nH]2)cc1	19	1	0	8.3*	16*	5.9*
Cc1ccc(C(=O)/C=C/Nc2cccc(O)c2)cc1	-6	1	.	2	.	.
Cc1occc1C(=O)N/N=C/C(Br)=C/c1ccccc1	-1	0	1	14*	8.2*	15*
CCn1cc(Br)c(C(=O)Nc2cccc(SC)c2)n1	-9	0	.	8.0*	4	4
O=C(/C=C/Nc1ccc(F)cc1)c1cccs1	-3	-2	.	8.8*	11*	14*
Cc1cccc(OCC(=O)O/N=C(\N)c2ccccn2)c1C	-5	-1	.	9.2*	10*	7.0*
N#Cc1ccccc1OCC(=O)Nc1ccc2c(c1)OCCO2	6	-1	-2	8.5*	4	6.3*
Cc1ccc(-c2cnc3ccccc3n2)cc1C	-6	0	-3	8.2*	3	9.4*
Cc1sc(NC(=O)c2ccccc2F)c(CN2CCCCC2C)c1C (configuration not stated)	7	0	2	9.5*	8.6*	11*
O=C(NC1=NCCS1)c1ccccc1OCc1ccc(F)cc1	-3	1	-4	10*	-1	2
COc1ccc2[nH]c(=O)c(C(c3nnnn3C(C)(C)C)N(Cc3ccco3)CC3CCCO3)cc2c1 (configuration not stated)	5	-1	-3	12*	-3	1
O=C(N/N=C/c1ccc2c(c1)OCO2)c1cccs1	-3	-2	5	9.2*	11*	7.8*
COc1ccc(NC(=O)c2ccc(Oc3ncccn3)cc2)cc1	-1	3	-1	9.4*	2	4
CCc1ccc(C(=O)Cn2ncc(Cl)c(Cl)c2=O)cc1	19	4	.	17*	-16	4
CCn1c(SCc2nc3ccccc3s2)nc2cc(S(=O)(=O)N3CCOCC3)ccc21	-7	-3	-2	10*	3	4
Cc1ccc(-c2noc(CSc3ccccc3)n2)cc1	0	-1	.	9.3*	3	8.2*
SMILES	MC4R antag cAMP	MC4R ag barr	F508del corr	SMARCA2 act	SMARCA2 act conf	GAL4-VP16 Luc
Cc1ccccc1/C=N/Nc1nc2ccccc2[nH]1	-12	0	1	0	.	.
C[C@H]1CN([C@@H](C)CO)C(=O)Cc2cc(NS(C)(=O)=O)ccc2O[C@H]1CN(C)CC1CCCCC1	.	.	-1	.	.	.
Cc1noc(C)c1S(=O)(=O)Nc1ccc2c(c1)CC(=O)N([C@H](C)CO)C[C@@H](C)[C@H](CN(C)C)O2	.	.	-1	.	.	.
CCC(=O)Nc1cccc(NC(=O)c2ccc(C)cc2Cl)c1	-1	-2	-1	6	.	.
CCCNC(=O)[C@H]1[C@H](CO)[C@H]2Cn3c(cccc3=O)[C@H]2N1CC1CC1	.	.	1	.	.	.
COc1ccc(-c2cc(=O)c3ccccc3n2C)cc1	2	-3	.	-1	.	.
Cc1nn(C)cc1NC(=O)C[C@H]1CC[C@H]2[C@@H](COc3ccc(NC(=O)Nc4cccc(Cl)c4)cc3C(=O)N2C)O1	.	.	1	.	.	.
CCC(=O)N1CCC2(CC1)CN(C(=O)CN1CCOCC1)[C@H](CO)c1c2c2ccc(OC)cc2n1C	.	.	3	.	.	.
O=C(Nc1ccc(Cl)cc1)OCc1ccccn1	3	-1	.	0	.	.
COc1ccc(NC(=O)Nc2ccc3c(c2)[C@H]2C[C@@H](CC(=O)N(C)C)O[C@H](CO)[C@H]2O3)cc1	.	.	1	.	.	.
Cc1cc2ncc(-c3ccccc3)nc2cc1C	7	0	2	2	.	.
COc1cccc(NC(=S)NC(=O)/C=C/c2ccco2)c1	16	1	4	2	.	.
CC(CN1C(C)CCCC1C)OC(=O)c1ccccc1F (configuration not stated)	8	1	-3	9.2*	0	4
C=COC(=O)c1sc2nc(C)cc(C)c2c1N	-1	-2	2	9.3*	11*	2
O=C(c1ccc(-c2cc(Cl)ccc2Cl)o1)N1CCOCC1	-2	1	2	8.8*	3	2
Cc1noc(C)c1S(=O)(=O)Nc1ccc2c(c1)CC(=O)N([C@H](C)CO)C[C@H](C)[C@@H](CN(C)C(=O)Nc1ccc(C(F)(F)F)cc1)O2	.	.	4	.	.	.
CCC(=O)Nc1ccc(NC(=O)Cc2ccccc2)cn1	1	-3	.	8.7*	0	0
CCOc1ccc(/C=C2\SC(N3CCc4ccccc4C3)=NC2=O)cc1	19	-1	.	9.0*	-1	1
O=C1CN(C(=S)NC(=O)c2ccc(-c3ccccc3)cc2)CCN1	9	-1	-2	10*	7	4
Cc1cccc(NC(=O)C2CC(=O)N(c3ccc4c(c3)OCCO4)C2)n1 (configuration not stated)	23	-2	1	-1	.	.
C[C@@H]1CN([C@@H](C)CO)C(=O)c2cccc(NC(=O)c3cnccn3)c2O[C@@H]1CN(C)C(=O)Nc1ccc(C(F)(F)F)cc1	.	.	-1	.	.	.
N#C/C(=C/c1ccc(N2CCOCC2)o1)C(=O)Nc1ccccc1	-11	2	3	8.8*	7	11*

Screening results as filed in PubChem.
